Reference: ChEMBL document CHEMBL1914438, “Synthesis and biological activity of novel N-cycloalkyl-(cycloalkylaryl)-2-[(3-R-2-oxo-2H-[1,2,4]triazino[2,3-c]quinazoline-6-yl)thio]acetamides” (2011)

Legend:
Assay type in all cases: functional
[1] = system: CAKI-1; experiment: Growth inhibition of human Caki1 cells after 48 hrs by SRB assay; settings: CAKI-1, 48 h
In short: (§1)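 NCI panel of about 60 human tumor lines, 48 h continuous exposure at five 10-fold dilutions from 10^-4 to 10^-8 M. SRB protein staining was read as absorbance at time zero, in untreated controls and at each concentration. GI50 is the concentration giving 50% lower net protein increase than controls. TGI is where Ti = Tz, and LC50 is 50% protein loss versus start.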

[2] = system: MDA-MB-435; experiment: Cytotoxicity against human MDA-MB-435 cells assessed as cell growth at 10^-5 M after 48 hrs by SRB assay; settings: MDA-MB-435, 48 h, read-out: Activity
In short: (§2)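 NCI 60-cell-line one-dose primary screen: cells inoculated and preincubated 24–48 h, then test agent added at a single 10^-5 M concentration for a further 48 h. Endpoint is sulforhodamine B protein staining read spectrophotometrically. Reported as percent growth relative to untreated control cells.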

[3] = system: HOP-92; experiment: Growth inhibition of human HOP92 cells after 48 hrs by SRB assay; settings: HOP-92, 48 h; in short: as §1
[4] = system: PC-3; experiment: Growth inhibition of human PC3 cells after 48 hrs by SRB assay; settings: PC-3, 48 h; in short: as §1
[5] = system: OVCAR-3; experiment: Growth inhibition of human OVCAR3 cells after 48 hrs by SRB assay; settings: OVCAR-3, 48 h; in short: as §1
[6] = system: Photobacterium leiognathi; experiment: Antibacterial activity against Photobacterium leiognathi Sh1 assessed as inhibition of bacterial luminescence at 0.1 mg/mL after 10 mins by bioluminometry-based acute action test; parameters: scale not given: the % may be the effect or the level left
In short: (§3)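 Marine P. leiognathi Sh1 (Azov Sea shrimp isolate) diluted in chloride solution to 10^5 cells/mL; compounds suspended in DMSO mixed with 1 mL bacterial suspension. Acute test: 10 min at 25 °C, then bioluminescence measured by bioluminometer as % of compound-free control. Tetracycline reference.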

[7] = system: SN12C; experiment: Cytotoxicity against human SN12C cells assessed as cell growth at 10^-5 M after 48 hrs by SRB assay; settings: read-out: Activity
In short: (§4)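 NCI human tumor cell line panel from nine cancer types. Each line was inoculated and preincubated 24–48 h, then exposed to a single concentration (10^-5 M) for 48 h. Growth was read by sulforhodamine B protein staining, measured spectrophotometrically. Value reported as percent growth of treated cells relative to untreated controls.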

[8] = system: DU-145; experiment: Cytotoxicity against human DU145 cells assessed as cell growth at 10^-5 M after 48 hrs by SRB assay; settings: DU-145, 48 h, read-out: Activity; in short: as §2
[9] = system: HOP-62; experiment: Cytotoxicity against human HOP62 cells assessed as cell growth at 10^-5 M after 48 hrs by SRB assay; settings: HOP-62, 48 h, read-out: Activity; in short: as §2
[10] = system: Photobacterium leiognathi; experiment: Antibacterial activity against Photobacterium leiognathi Sh1 assessed as inhibition of bacterial luminescence at 0.025 mg/mL after 10 mins by bioluminometry-based acute action test; parameters: scale not given: the % may be the effect or the level left; in short: as §3
[11] = system: Mycobacterium; experiment: Antibacterial activity against Mycobacterium luteum assessed as zone of inhibition at 0.5 mg/mL after 24 hrs by stiff-plate agar-diffusion method; settings: read-out: DIZ
[12] = system: Photobacterium leiognathi; experiment: Antibacterial activity against Photobacterium leiognathi Sh1 assessed as inhibition of bacterial luminescence at 0.1 mg/mL after 10 mins by bioluminometry-based chronic action test; parameters: scale not given: the % may be the effect or the level left; settings: in the assay text read “after 16 to 18 hrs” for “after 10 mins”
In short: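 Chronic (growth plus luminescence) test with P. leiognathi Sh1 at 10^5 cells/mL in chloride solution, compounds added in DMSO. After 10 min at 25 °C, growth medium added at 1:50 and the mix incubated 16–18 h at 30 °C. Luminescence then measured by bioluminometer as % of untreated control. Tetracycline reference.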

[13] = system: RPMI-8226; experiment: Growth inhibition of human RPMI8226 cells after 48 hrs by SRB assay; settings: RPMI-8226, 48 h; in short: as §1
[14] = system: NCI-H322M; experiment: Cytotoxicity against human NCI-H322M cells assessed as cell growth at 10^-5 M after 48 hrs by SRB assay; settings: read-out: Activity; in short: as §4
[15] = system: NCI-H23; experiment: Cytotoxicity against human NCI-H23 cells assessed as cell growth at 10^-5 M after 48 hrs by SRB assay; settings: NCI-H23, 48 h, read-out: Activity; in short: as §4
[16] = system: HOP-92; experiment: Cytotoxicity against human HOP92 cells assessed as cell growth at 10^-5 M after 48 hrs by SRB assay; settings: HOP-92, 48 h, read-out: Activity; in short: as §2
[17] = system: Mycobacterium; experiment: Antibacterial activity against Mycobacterium luteum assessed as zone of inhibition at 0.1 mg/mL after 24 hrs by stiff-plate agar-diffusion method; settings: read-out: DIZ
[18] = system: MDA-MB-231; experiment: Growth inhibition of human MDA-MB-231 cells after 48 hrs by SRB assay; settings: MDA-MB-231, 48 h; in short: as §1
[19] = system: Yamadazyma tenuis; experiment: Antifungal activity against Candida tenuis assessed as zone of inhibition at 0.1 mg/mL after 48 to 72 hrs by stiff-plate agar-diffusion method; settings: read-out: DIZ
[20] = system: 786-0; experiment: Growth inhibition of human 786-0 cells after 48 hrs by SRB assay; settings: 786-0, 48 h; in short: as §1
[21] = system: TK-10; experiment: Cytotoxicity against human TK10 cells assessed as cell growth at 10^-5 M after 48 hrs by SRB assay; settings: TK-10, 48 h, read-out: Activity; in short: as §4
[22] = system: SK-OV-3; experiment: Cytotoxicity against human SKOV3 cells assessed as cell growth at 10^-5 M after 48 hrs by SRB assay; settings: SK-OV-3, 48 h, read-out: Activity; in short: as §4
[23] = system: SF-295; experiment: Cytotoxicity against human SF295 cells assessed as cell growth at 10^-5 M after 48 hrs by SRB assay; settings: SF-295, 48 h, read-out: Activity; in short: as §4
[24] = system: RXF 393; experiment: Growth inhibition of human RXF393 cells after 48 hrs by SRB assay; settings: RXF 393, 48 h
In short: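 NCI 60-cell-line human tumor panel. Cells were inoculated and preincubated for 24–48 h, then exposed continuously to compound for 48 h. Primary screen used a single 10^-5 M concentration. Growth was measured by sulforhodamine B protein staining, read spectrophotometrically, and reported as percent growth versus untreated controls. Selected compounds were also run at five 10-fold dilutions (10^-4 to 10^-8 M) to derive GI50 from time-zero-corrected absorbances.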

[25] = system: EKVX; experiment: Growth inhibition of human EKVX cells after 48 hrs by SRB assay; in short: as §1
[26] = system: CCRF-CEM; experiment: Growth inhibition of human CCRF-CEM cells after 48 hrs by SRB assay; in short: as §1
[27] = read-out: pLC50 (the source's name) (converted)

With `CCC1C2CCC(C2)C1NC(=O)CSc1nc2ccccc2c2nc(=O)c(-c3ccc(OC)cc3)nn12` (stereo unspecified) the GI50 [1] was 3.72 µM, the CC50 [1, 27] was greater than 50.1 µM and the TGI ([1]; read-out: pTGI (converted)) was 38.9 µM. It also gave a growth at 10 µM [2] of 58.6%, a GI50 [3] of 0.977 µM and a CC50 [3, 27] of 25.7 µM. It also gave a TGI ([3]; read-out: pTGI (converted)) of 3.98 µM, a GI50 [4] of 2.82 µM and a CC50 [4, 27] greater than 50.1 µM. It also gave a TGI ([4]; read-out: pTGI (converted)) of 24.5 µM, a GI50 [5] of 1.48 µM and a CC50 [5, 27] of 28.2 µM. It also gave a TGI ([5]; read-out: pTGI (converted)) of 5.62 µM, an Activity [6] of 84% and a growth at 10 µM [7] of 57.8%. It also gave a growth at 10 µM [8] of -32%, a growth at 10 µM [9] of -19.5% and an Activity [10] of 38.5%. It also gave a zone of inhibition at 500 µg/mL [11] of 0 mm, an Activity [12] of 144% and a GI50 [13] of 2.95 µM. The CC50 [13, 27] was greater than 50.1 µM, the TGI ([13]; read-out: pTGI (converted)) was 38 µM and the growth at 10 µM [14] was 65.6%. It also gave a growth at 10 µM [15] of 62.8%, a growth at 10 µM [16] of 57% and a zone of inhibition at 100 µg/mL [17] of 0 mm. For the same compound, the GI50 [18] was 3.09 µM, the CC50 [18, 27] was greater than 50.1 µM and the TGI ([18]; read-out: pTGI (converted)) was 20.9 µM. It also gave a zone of inhibition at 100 µg/mL [19] of 0 mm, a GI50 [20] of 3.02 µM and a CC50 [20, 27] greater than 50.1 µM. For the same compound, the TGI ([20]; read-out: pTGI (converted)) was 15.8 µM, the growth at 10 µM [21] was 13.8% and the growth at 10 µM [22] was -5.12%. It also gave a growth at 10 µM [23] of 69.9%, a GI50 [24] of 1.48 µM and a CC50 [24, 27] of 17.4 µM. For the same compound, the TGI ([24]; read-out: pTGI (converted)) was 4.17 µM, the GI50 [25] was 1.95 µM and the CC50 [25, 27] was greater than 50.1 µM. The TGI ([25]; read-out: pTGI) was greater than 50.1 µM, the GI50 [26] was 2 µM and the CC50 [26, 27] was greater than 50.1 µM. For the same compound, the TGI ([26]; read-out: pTGI) was greater than 50.1 µM.
